Bioassay records as filed in PubChem.
M1 ag = M1 muscarinic receptor agonists, primary screen, CHO-M1 cells, Fluo-4 calcium, agonist mode | Muscarinic acetylcholine receptor M1 | Fluo-4 calcium fluorescence; stronger effect = higher value | B-score at 10 µM | 64,000 tested, 3% active | AID 626, 2007;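 active means fluorescence rise, raw or as B-score row- and column-corrected plate score, outside the 99.7% band of its plate's samples, either direction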
D1 mod = D1 CRE-luciferase signal change, two-sided – cell-based, HEK293 D1, dopamine EC30, D1 allosteric modulator project, primary screen; D(1A) dopamine receptor (Homo sapiens), P21728; dopamine EC30 potentiation; actives deviate in either direction; B-score at 10 µM; 58,000 tested, 5.9% active;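 active means luminescence count or its row- and column-corrected plate score outside the 99.7% band of the plate's sample wells, on either side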
M1 antagonist = antagonists of rat M1 muscarinic receptor; CHO-M1 cells, Fluo-4 calcium, ACh EC80 antagonist mode; stronger effect = lower value; Muscarinic acetylcholine receptor M1 (Rattus norvegicus), P08482; AID 628, 2007; 64,000 tested, 3.4% active; B-score at 10 µM;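 active means calcium fluorescence response, raw or row-and-column corrected B-score, differing from the plate sample mean either way at a set confidence level, mostly lower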
Target sequence (P08482 whole entry, looked up): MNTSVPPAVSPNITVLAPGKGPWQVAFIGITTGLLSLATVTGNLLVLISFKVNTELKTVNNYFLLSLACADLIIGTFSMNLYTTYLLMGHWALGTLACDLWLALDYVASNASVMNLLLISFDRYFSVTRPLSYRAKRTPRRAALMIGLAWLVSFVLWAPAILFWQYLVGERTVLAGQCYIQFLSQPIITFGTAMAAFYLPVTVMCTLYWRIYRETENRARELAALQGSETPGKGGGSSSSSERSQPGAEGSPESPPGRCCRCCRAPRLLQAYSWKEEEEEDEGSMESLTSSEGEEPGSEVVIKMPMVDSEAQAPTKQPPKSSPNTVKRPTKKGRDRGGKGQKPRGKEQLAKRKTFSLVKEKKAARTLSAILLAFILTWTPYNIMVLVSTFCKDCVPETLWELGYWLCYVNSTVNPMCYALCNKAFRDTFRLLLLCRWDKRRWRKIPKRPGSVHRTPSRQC
S1P3 ag = human S1P3 receptor agonists, primary screen, cell-based, primary and confirmation, NFAT-BLA reporter. Sphingosine 1-phosphate receptor 3 (Homo sapiens), Q99500. S1P3 NFAT-BLA reporter cells, agonism, FRET ratio; relative to 1 µM S1P, basal subtracted. activation, % at 4.5 µM. 60,000 tested, 0.1% active. AID 373, 2006;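 active means activation above the screen-wide mean plus 3 SD, cut at about 4.5% in these data, passing the limit was not always enough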
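Assay system: stable CHO line with human S1P3, Gα16, NFAT-BLA reporter; Detection: FRET β-lactamase substrate fluorescence, excitation 405 nm, 460/535 nm emission ratio, background-subtracted; Read-out: percent activation versus median 1 µM S1P response, basal-subtracted, per plate; Incubation: cells plated overnight, compound 4 h 37 °C, substrate 2 h RT.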
S1P1 ag-PAM = S1P1 agonists and agonism potentiators, primary screen, cell-based, primary and confirmation screens, CRE-bla reporter | S1P1 CRE-bla cells, forskolin, beta-lactamase FRET, potentiator mode; S1P1 agonist co-added at EC20, 2 nM; 100% = saturating reference agonist, 0% = basal | activation, % at 9.5 µM | 56,000 tested, 0.57% active;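 active means activation above a cutoff set at the mean activation of all tested compounds plus 3 SD, cut at about 54% in these data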;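 further: forskolin at 4 µM as EC80 and the EC20 agonist is SEW2871; 100% = SEW2871 at its EC100 plus forskolin at EC80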
M1 antag confirm = rat M1 muscarinic receptor antagonists, confirmation, CHO cells, Fluo-4 calcium, duplicate | shares compounds with M1 antagonist | ACh EC80 antagonism; stronger effect = lower value | calcium response (max-min fluorescence) at 10 µM | 1,700 tested, 43% active | AID 677, 2007;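 active means calcium response below the same-plate mean of wells given acetylcholine alone at its 80%-effect dose, minus 3 SD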;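 further: raw fluorescence intensity difference in arbitrary instrument units and not normalized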
mGluR4 antag = human mGluR4 response to M1 antagonist hits, M1 allosteric modulator project, cell-based, antagonist mode, secondary assay 1. 1,700 tested, 0.9% active. shares compounds with M1 antagonist. CHO-mGluR4 calcium flux, Fluo-4 fluorescence, glutamate EC80; stronger effect = lower value. fluorescence response (max-min) at 10 µM;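 active means fluorescence response below the plate's average for near-maximal glutamate wells, less 3 SD of those wells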;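 further: raw unnormalized fluorescence span taken in the window right after glutamate addition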
Active calls of the source: *; / = no result shown. Rows were chosen to be rich in hits. Some 11% of all compounds tested hit in one or more screens of this group.

SMILES | M1 ag | D1 mod | M1 antagonist | S1P3 ag | S1P1 ag-PAM | M1 antag confirm | mGluR4 antag
O=c1c2c(nc3n1CCCCC3)-c1ccccc1CC21CCCC1 | -0.89 | -0.19 | -8.2* | 0 | 17 | 314* | 264
CCCn1cnc2cc(NCc3cccc(OC)c3)ccc21 | -0.17 | -0.19 | -2.4* | -1 | 0 | 397* | 189
Cc1ccc(Cn2c(C(=O)NCCCN3CCOCC3)cc3sccc32)cc1 | -0.57 | -0.34 | -3.2* | 0 | 8 | 510* | 267
COc1ccc(N2C(C)=CS/C2=C(/C#N)c2nnc(N3CCOCC3)n2-c2ccccc2)cc1 | -0.026 | -0.17 | 0.67 | -1 | -1 | / | /
CCCCN(CCCNC(=O)C1CCN(S(=O)(=O)CC)CC1)c1ccccc1 | -0.23 | 0.23 | -0.038 | -1 | 16 | / | /
CCCn1c(=N)c(C(=O)NCc2ccc3c(c2)OCO3)cc2c(=O)n3cccc(C)c3nc21 | 2.6 | 0.53 | -10* | 0 | -34 | 54* | 240
CCN1CCCC1CNC(=O)c1cc2c(-c3cccc(OC)c3)nn(C)c2s1 (centres undefined) | 0.3 | -2.3 | -2.8* | -1 | -3 | 570 | 257
O=C(c1coc2ccccc2c1=O)N1CCN(c2cccc(C(F)(F)F)c2)CC1 | 0.31 | 0.93 | -8.7* | / | / | 178* | 256
COc1ccc(CC(=O)Nc2cccc(-c3nnc(-c4ccc(C)cc4)o3)c2)cc1OC | -0.72 | -0.17 | -0.61 | 0 | 2 | / | /
CC(C)CCNC(=O)Cn1c(=O)oc2cc(S(=O)(=O)N3CCc4ccccc43)ccc21 | -0.89 | -0.46 | -4.5* | -1 | 10 | 478* | 201
CCOC(=O)C1=C(O)CCn2c1nc1ccccc12 | 0.086 | 0.95 | -2.3* | 0 | 2 | 640 | 233
CS(=O)CSc1nc2c(cc1C#N)CCCC2 (centres undefined) | -0.2 | 0.5 | -9.3* | 0 | -26 | 260* | 203
CC(=O)NC1CC(C)(C)N(OC(C)=O)C(C)(C)C1 | 0.021 | 0.22 | -0.075 | / | / | / | /
O=C(CN1CCC(NC(=O)Nc2ccccc2-c2ccccc2)CC1)NCc1ccco1 | -1.4 | 0.12 | -4* | -1 | -6 | 215* | 197
O=C1CC(N2CCN(C3CCc4ccccc4C3)CC2)C(=O)N1c1ccccc1 (centres undefined) | -0.76 | -0.39 | -2.9 | 0 | -16 | / | /
Nc1ccccc1-c1nc2ccccc2[nH]1 | -0.47 | -0.73 | -0.66 | -1 | 4 | / | /
CCc1ccc(NC(=O)CSc2nnc(Cn3c(=O)sc4ccccc43)n2C)cc1 | -0.95 | / | 0.017 | -1 | -2 | / | /
CCC(=O)Nc1ccc(NC(=O)CSc2nnnn2C(C)C)cc1 | 0.64 | 0.69 | 0.63 | 0 | -13 | / | /
O=C1c2ccccc2S(=O)(=O)N1CCOc1ccc(F)cc1 | -0.2 | -0.18 | 0.12 | 1 | -4 | / | /
O=C(CN1CCCC1)N1CCCc2c1c(=O)oc1ccc(OCc3ccccc3)cc21 | -0.24 | 0.25 | -2.5* | -1 | 5 | 384* | 191
CCOC(=O)c1[nH]c2ccc(OC)cc2c1NC(=O)CCN1CCc2ccccc2C1 | 1.4 | / | -3.1* | -2 | 4 | 418* | 183
COc1ccc2cc(CCNC(=O)c3c(-c4ccccc4Cl)noc3C)c(=O)[nH]c2c1 | 0.35 | -0.13 | 0.014 | 0 | -6 | / | /
O=C(CN1C(=O)C2(OCCO2)c2ccccc21)c1ccc(Br)cc1 | 0.51 | 0.48 | -0.2 | / | / | / | /
CCCCn1c(C(C)NC(=O)c2cccs2)nc2ccccc21 (centres undefined) | 0.29 | -0.19 | -2.6* | / | / | 610 | 161
